Tested on: HEK-293T
Test: Multiplex assay against HEK293T;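 as to Population Tubulin-Different-Phenotype (%): share of the cells with healthy nuclei that show this phenotype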
Assay type: toxicity, cell-based
Conditions: human
Method in brief: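 Four dyes were applied at seeding to live cells: Hoechst33342, BioTracker Green Microtubule Cytoskeleton Dye, MitoTracker Red and Annexin V Alexa Fluor 680. Imaging after compound addition used a CQ1 microscope at 37°C and 5% CO2. CellPathfinder machine-learning gating then sorted cells into Hoechst high-intensity objects or normal cells, normal cells into healthy, pyknosed or fragmented nuclei, and pyknosed cells into mitotic or apoptotic, with tubulin, mitochondrial-mass and membrane-permeability phenotypes given as per cents of healthy-nucleus cells.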

[1] = 12 h, 1 µM, compound concentration 1 uM, replicate 1
[2] = 12 h, 1 µM, compound concentration 1 uM, replicate 2
[3] = 12 h, 10 µM, compound concentration 10 uM, replicate 1
[4] = 12 h, 10 µM, compound concentration 10 uM, replicate 2
[5] = 24 h, 1 µM, compound concentration 1 uM, replicate 1
[6] = 24 h, 1 µM, compound concentration 1 uM, replicate 2
[7] = 24 h, 10 µM, compound concentration 10 uM, replicate 1
[8] = 24 h, 10 µM, compound concentration 10 uM, replicate 2
[9] = 48 h, 1 µM, compound concentration 1 uM, replicate 1
[10] = 48 h, 1 µM, compound concentration 1 uM, replicate 2
[11] = 48 h, 10 µM, compound concentration 10 uM, replicate 1
[12] = 48 h, 10 µM, compound concentration 10 uM, replicate 2

CN1CCN(CCOc2cc(OC3CCOCC3)c3c(Nc4c(Cl)ccc5c4OCO5)ncnc3c2)CC1 [SARACATINIB]
Population Apoptotic (%) [1]: 51%
Population Fragmented Nuclei (%) [1]: 11%
Population Healthy Nuclei (%) [1]: 29%
Population Hoechst High Intensity Objects (%) [1]: 15%
Population Membrane Permeable-Phenotype (%) [1]: 2%
Population Mitochondria Different-Phenotype (%) [1]: 89%
Population Mitotic Cells (%) [1]: 48%
Population Normal (%) [1]: 84%
Population Pyknosed Nuclei (%) [1]: 58%
Population Tubulin-Different-Phenotype (%) [1]: 82%
Total Cell Count [1]: 345
Population Apoptotic (%) [2]: 22%
Population Fragmented Nuclei (%) [2]: 4%
Population Healthy Nuclei (%) [2]: 31%
Population Hoechst High Intensity Objects (%) [2]: 8%
Population Membrane Permeable-Phenotype (%) [2]: 3%
Population Mitochondria Different-Phenotype (%) [2]: 71%
Population Mitotic Cells (%) [2]: 77%
Population Normal (%) [2]: 91%
Population Pyknosed Nuclei (%) [2]: 63%
Population Tubulin-Different-Phenotype (%) [2]: 58%
Population Apoptotic (%) [3]: 72%
Population Fragmented Nuclei (%) [3]: 15%
Population Healthy Nuclei (%) [3]: 21%
Population Hoechst High Intensity Objects (%) [3]: 17%
Population Membrane Permeable-Phenotype (%) [3]: 15%
Population Mitochondria Different-Phenotype (%) [3]: 94%
Population Mitotic Cells (%) [3]: 27%
Population Normal (%) [3]: 82%
Population Pyknosed Nuclei (%) [3]: 63%
Population Tubulin-Different-Phenotype (%) [3]: 89%
Total Cell Count [3]: 223
Population Apoptotic (%) [4]: 82%
Population Fragmented Nuclei (%) [4]: 6%
Population Healthy Nuclei (%) [4]: 22%
Population Hoechst High Intensity Objects (%) [4]: 7%
Population Membrane Permeable-Phenotype (%) [4]: 2%
Population Mitochondria Different-Phenotype (%) [4]: 100%
Population Mitotic Cells (%) [4]: 17%
Population Normal (%) [4]: 92%
Population Pyknosed Nuclei (%) [4]: 71%
Population Tubulin-Different-Phenotype (%) [4]: 100%
Total Cell Count [4]: 190
Population Apoptotic (%) [5]: 54%
Population Fragmented Nuclei (%) [5]: 11%
Population Healthy Nuclei (%) [5]: 36%
Population Hoechst High Intensity Objects (%) [5]: 13%
Population Membrane Permeable-Phenotype (%) [5]: 3%
Population Mitochondria Different-Phenotype (%) [5]: 87%
Population Mitotic Cells (%) [5]: 45%
Population Normal (%) [5]: 86%
Population Pyknosed Nuclei (%) [5]: 52%
Population Tubulin-Different-Phenotype (%) [5]: 65%
Total Cell Count [5]: 382
Population Apoptotic (%) [6]: 28%
Population Fragmented Nuclei (%) [6]: 4%
Population Healthy Nuclei (%) [6]: 39%
Population Hoechst High Intensity Objects (%) [6]: 5%
Population Membrane Permeable-Phenotype (%) [6]: 1%
Population Mitochondria Different-Phenotype (%) [6]: 58%
Population Mitotic Cells (%) [6]: 71%
Population Normal (%) [6]: 94%
Population Pyknosed Nuclei (%) [6]: 55%
Population Tubulin-Different-Phenotype (%) [6]: 66%
Total Cell Count [6]: 217
Population Apoptotic (%) [7]: 80%
Population Fragmented Nuclei (%) [7]: 12%
Population Healthy Nuclei (%) [7]: 15%
Population Hoechst High Intensity Objects (%) [7]: 23%
Population Membrane Permeable-Phenotype (%) [7]: 0%
Population Mitochondria Different-Phenotype (%) [7]: 100%
Population Mitotic Cells (%) [7]: 19%
Population Normal (%) [7]: 76%
Population Pyknosed Nuclei (%) [7]: 71%
Population Tubulin-Different-Phenotype (%) [7]: 90%
Total Cell Count [7]: 248
Population Apoptotic (%) [8]: 88%
Population Fragmented Nuclei (%) [8]: 5%
Population Healthy Nuclei (%) [8]: 25%
Population Hoechst High Intensity Objects (%) [8]: 5%
Population Membrane Permeable-Phenotype (%) [8]: 6%
Population Mitochondria Different-Phenotype (%) [8]: 95%
Population Mitotic Cells (%) [8]: 11%
Population Normal (%) [8]: 94%
Population Pyknosed Nuclei (%) [8]: 69%
Population Tubulin-Different-Phenotype (%) [8]: 85%
Total Cell Count [8]: 208
Population Apoptotic (%) [9]: 51%
Population Fragmented Nuclei (%) [9]: 16%
Population Healthy Nuclei (%) [9]: 47%
Population Hoechst High Intensity Objects (%) [9]: 18%
Population Membrane Permeable-Phenotype (%) [9]: 2%
Population Mitochondria Different-Phenotype (%) [9]: 50%
Population Mitotic Cells (%) [9]: 48%
Population Normal (%) [9]: 81%
Population Pyknosed Nuclei (%) [9]: 36%
Population Tubulin-Different-Phenotype (%) [9]: 49%
Total Cell Count [9]: 448
Population Apoptotic (%) [10]: 26%
Population Fragmented Nuclei (%) [10]: 4%
Population Healthy Nuclei (%) [10]: 70%
Population Hoechst High Intensity Objects (%) [10]: 5%
Population Membrane Permeable-Phenotype (%) [10]: 1%
Population Mitochondria Different-Phenotype (%) [10]: 32%
Population Mitotic Cells (%) [10]: 73%
Population Normal (%) [10]: 94%
Population Pyknosed Nuclei (%) [10]: 25%
Population Tubulin-Different-Phenotype (%) [10]: 55%
Total Cell Count [10]: 315
Population Apoptotic (%) [11]: 73%
Population Fragmented Nuclei (%) [11]: 23%
Population Healthy Nuclei (%) [11]: 30%
Population Hoechst High Intensity Objects (%) [11]: 26%
Population Membrane Permeable-Phenotype (%) [11]: 3%
Population Mitochondria Different-Phenotype (%) [11]: 96%
Population Mitotic Cells (%) [11]: 26%
Population Normal (%) [11]: 73%
Population Pyknosed Nuclei (%) [11]: 45%
Population Tubulin-Different-Phenotype (%) [11]: 78%
Total Cell Count [11]: 230
Population Apoptotic (%) [12]: 84%
Population Fragmented Nuclei (%) [12]: 6%
Population Healthy Nuclei (%) [12]: 41%
Population Hoechst High Intensity Objects (%) [12]: 11%
Population Membrane Permeable-Phenotype (%) [12]: 0%
Population Mitochondria Different-Phenotype (%) [12]: 98%
Population Mitotic Cells (%) [12]: 15%
Population Normal (%) [12]: 88%
Population Pyknosed Nuclei (%) [12]: 52%
Population Tubulin-Different-Phenotype (%) [12]: 71%
Total Cell Count [12]: 204

Reference: ChEMBL document CHEMBL4689842, “EUbOPEN Chemogenomics Library wave 1” (2021)
